Assay outcomes: PubChem, The Scripps Research Institute Molecular Screening Center
Tb MetRS inh: T. brucei MetRS inhibitors, primary screen, biochemical, luminescence; methionyl-tRNA synthetase (Trypanosoma brucei brucei); purified T. brucei MetRS, ATP depletion, Kinase-Glo luminescence; inhibition, % at 11.9 µM; hit rate 0.4% among 360,000; AID 624268, 2012;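 active means inhibition above a per-plate cutoff of the control wells' mean inhibition plus 3 SD, cut at about 5.5% in these data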;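 further: 0% = DMSO wells median and 100% = median of wells with control inhibitor compound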
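Material – parasite MetRS enzyme · Medium – HEPES-MgCl2-KCl buffer plus DTT, spermine, BSA, pyrophosphatase · Reagent – ATP, methionine and E. coli bulk tRNA substrates · Times – 15 min enzyme-compound preincubation, 2 h reaction, 10 min detection, 25 °C · Measured by – luminescence of leftover ATP · Evaluation – percent inhibition relative to median high and low control wells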
procasp7 counter: procaspase-7 activators, primary screen, counter-screen for procaspase-3 activator project, biochemical, absorbance, HTS, human. recombinant procaspase-7, Ac-DEVD-pNA absorbance 405 nm; D23A/D198A/D206A triple mutant, cannot self-cleave; scale: DMSO 0, 5 µM enzyme 100. Caspase-7 (Homo sapiens), P55210. activation, % at 8.5 µM. hit rate 0.093% among 330,000. AID 463210, 2010;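 active means percent activation above the screen-wide mean plus 3 SD, cut at about 25% in these data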
Target sequence (P55210 whole entry D23A/D198A/D206A): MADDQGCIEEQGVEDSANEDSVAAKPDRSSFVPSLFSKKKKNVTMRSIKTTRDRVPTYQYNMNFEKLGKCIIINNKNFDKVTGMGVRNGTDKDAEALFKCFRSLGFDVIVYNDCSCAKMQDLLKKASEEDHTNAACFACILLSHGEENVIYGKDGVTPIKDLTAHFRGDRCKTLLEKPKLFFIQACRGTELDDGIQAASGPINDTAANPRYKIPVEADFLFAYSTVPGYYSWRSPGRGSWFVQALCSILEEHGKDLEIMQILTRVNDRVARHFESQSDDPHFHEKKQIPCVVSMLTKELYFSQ
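Assay system: Uncleavable procaspase-7 mutant enzyme; Input: 2 µM procaspase-7 mutant as dispensed; Also added: DEVD-pNA substrate; Medium: Zinc-free HEPES pH 7.4 with 300 mM NaCl, 0.01% Triton X-100; Timing: 1 h compound preincubation, 2 h substrate cleavage, 25 °C; Measured by: Epi-absorbance of released pNA at 405 nm, two timepoints.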
bovine MsrA act: bovine MsrA enzyme activators, primary screen, biochemical, absorbance, HTS | Methionine sulfoxide reductase A (Bos taurus) | activation, % at 10.6 µM | hit rate 0.3% among 360,000 | purified bovine MsrA, absorbance read-out; in the data active means activation above about 7.5%;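 further: 0% = vehicle and 100% = reference activator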
procasp3 activ: activators of human procaspase-3 D3A mutant, primary screen, biochemical, absorbance, PC-3 D3A mutant, single concentration. hit rate 0.11% among 330,000. activation, % at 8.5 µM. recombinant procaspase-3 D3A, Ac-DEVD-pNA absorbance 405 nm;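 active means activation above the mean of all tested compounds plus 3 SD, cut at about 21% in these data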;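 further: 0% = DMSO alone and 100% = DMSO wells spiked with extra 5 µM PC-3 D3A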
Target sequence (P42574 whole entry D9A/D28A/D175A): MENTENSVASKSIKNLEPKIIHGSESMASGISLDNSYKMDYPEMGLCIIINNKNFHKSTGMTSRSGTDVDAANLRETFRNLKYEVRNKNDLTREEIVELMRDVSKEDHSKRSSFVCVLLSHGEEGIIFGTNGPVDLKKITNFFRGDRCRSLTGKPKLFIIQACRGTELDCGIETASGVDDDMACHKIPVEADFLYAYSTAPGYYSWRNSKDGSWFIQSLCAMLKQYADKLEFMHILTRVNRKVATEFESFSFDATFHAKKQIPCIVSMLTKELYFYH
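System: Procaspase-3 D3A mutant. Medium: Zinc-free 300 mM NaCl, 50 mM HEPES, 0.01% Triton X-100. Schedule: 1 h preincubation plus 2 h reaction at 25 °C. Measured by: 405 nm absorbance of p-nitroaniline, reads at 0 and 120 min. Read-out: percent activation relative to control range.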
MsrA inhibitor: bovine MsrA enzyme inhibitors, primary screen, biochemical, absorbance, HTS | Methionine sulfoxide reductase A (Bos taurus) | purified bovine MsrA, absorbance read-out | inhibition, % at 15.5 µM | hit rate 0.75% among 360,000 | AID 651718, 2012;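 further: 0% = vehicle wells with enzyme and 100% = reference inhibitor wells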
MsrA conf: bovine MsrA inhibitors, retest, confirmation, biochemical, absorbance, HTS; hit rate 41% among 2,300; purified bovine MsrA, absorbance read-out; shares compounds with MsrA inhibitor; AID 651822, 2012; inhibition, % at 15.5 µM;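 further: coupled to thioredoxin reductase with NADPH and selenocystamine and DMSO as substrate; 0% = vehicle only and 100% = full effect of reference inhibitor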
An asterisk follows results filed as active; x = not tested or not shown. This is a sample that favours compounds with a hit; in the whole collection about 1.5% have one here. Unless noted, no stated cut-off is given here; in the data, active means inhibition above about 4.5%; inactive means the rest.

SMILES | Tb MetRS inh | procasp7 counter | bovine MsrA act | procasp3 activ | MsrA inhibitor | MsrA conf
Cc1ccc(N2C(=O)c3ccccc3C2C(=O)c2ccc(O)cc2O)cc1 (centres undefined) | 0 | -14 | -6 | -4 | 6.2* | 6.0*
COC(=O)c1ccccc1NC1=C/C(=N\S(=O)(=O)c2ccc(C(=O)O)cc2)c2ccccc2C1=O | 1 | -25 | -3 | -12 | x | x
N#Cc1cc(NC2CCCC2)c([N+](=O)[O-])cc1C#N | 0 | 1 | -2 | -1 | 43* | -1
COc1ccc(NC(=O)/C=C/c2ccc(Br)o2)cn1 | 0 | -5 | -7 | 1 | 5.3* | 2
O=C(Cn1nc2ccccc2n1)N/N=C/c1cc([N+](=O)[O-])ccc1O | 0 | -4 | -4 | -3 | 4.7* | 4
CN(C)c1ccc(C(=O)OCC(=O)N2CCCC2)cc1 | 0 | 2 | -4 | -6 | 5.7* | 2
COc1ccc(CN2C[C@@]3(O)CC[C@@H](O)[C@@H](OC)[C@@H]3[C@@]2(C)[C@H](O)CC=C(C)C)cc1 | x | x | x | x | 0 | x
COc1ccc(NC(=O)COC(=O)C2CCCCC2)c([N+](=O)[O-])c1 | 0 | 7 | -3 | 0 | 12* | 8.1*
O=C(NCCc1ccccc1)c1ccc(=O)oc1 | -1 | -6 | -15 | -9 | 8.2* | 8.0*
Nc1ccc(Nc2ccc([N+](=O)[O-])cc2[N+](=O)[O-])cc1 | 0 | 4 | -2 | -9 | 4 | x
CCn1cc(/C=C(\NC(=O)c2ccccc2)C(=O)NCCCN2CCOCC2)c2ccccc21 | 0 | 3 | -3 | 7 | 4.7* | 4
Cc1ccc(-c2cc(C(=O)O)c3ccccc3n2)s1 | 0 | x | -2 | x | 5.4* | 3
COc1ccc(N)cc1CN1CCN(c2ncc(Cc3ccccc3)cn2)CC1 | x | x | x | x | 1 | x
COc1ccc2oc(-c3ccco3)cc(=O)c2c1 | 0 | 11 | -2 | -4 | 3 | x
Cc1ccc(NC2=C/C(=N/S(=O)(=O)c3cccs3)c3ccccc3C2=O)cc1 | 0 | -7 | 4 | 3 | 14* | 24*
COCC(=O)NCCc1nc2ccccc2[nH]1 | -1 | -4 | -2 | 8 | -1 | x
Cc1ccc(-c2cc(NC(=O)Cc3c[nH]c4ccccc34)ccc2N(C)c2cccnc2)cc1 | x | x | x | x | 1 | x
O=C(/C=C/c1ccco1)Nc1cc(Cl)ccc1C(=O)O | -1 | -7 | -6 | 1 | 6.8* | 5.2*
O=C1OC(c2ccc(Br)cc2)=N/C1=C\N1CCCCC1 | -1 | 10 | -4 | 2 | 0 | x
O=S(=O)(c1ccc(C(F)(F)F)cc1)N1CCCc2nc(-c3ccccc3)ccc21 | x | x | x | x | 0 | x
O=S1(=O)N[C@@H](Cc2ccccc2)COc2cc(N3CCCCC3)ccc21 | x | x | x | x | 0 | x
O=S1(=O)N[C@H](Cc2ccccc2)COc2cccc(N3CCCCC3)c21 | x | x | x | x | 2 | x
COc1cc(/C=C2/NC(=O)N(Cc3ccccc3F)C2=O)cc(OC)c1O | -2 | 0 | -4 | -5 | 5.0* | 2
Cc1cc(C)n(CCNC(=O)[C@@H](Cc2ccccc2)NC(=O)[C@H]2O[C@@H](n3ccc(=O)[nH]c3=O)[C@H](O)[C@@H]2O)n1 | x | x | x | x | 1 | x
COC(=O)/C=C1\S/C(=N/N=C/c2ccco2)NC1=O | 0 | -2 | -4 | -5 | 4.7* | 4
SMILES | Tb MetRS inh | procasp7 counter | bovine MsrA act | procasp3 activ | MsrA inhibitor | MsrA conf
CC(C)(C)C(=O)/C(C#N)=C/c1cccs1 | -1 | 6 | -7 | -6 | -1 | x
COc1ccccc1[C@H]1C(c2cccc(Cl)c2)=NN(c2ccccc2)[C@@H]1CO | 1 | -19 | -2 | 17 | x | x
CSc1ccc(/C=C/C(=O)OCC(=O)NC(C)C)cc1 | 0 | 0 | -7 | 1 | 5.5* | 3
CCOc1cc(/C=N/Nc2nnc(C)n2N)ccc1O | 1 | -15 | 5 | -14 | 4 | x
CCCC1=[N+](CC)CCn2c(C)ccc21 | 0 | -1 | -6 | -5 | 4 | x
COC(=O)C1=C(C)N(C)C(=NCc2ccccc2)NC1c1cccc(Cl)c1 (centres undefined) | x | x | x | x | 0 | x
O=C(NNC(=O)C(c1ccccc1)c1ccccc1)c1ccccc1O | 0 | x | -7 | x | 0 | x
COc1cc(/C=N/Nc2ncnc3sc4c(c23)CCC4)ccc1O | 0 | x | -9 | x | 5.5* | 4
FC(F)(F)c1cccc(NC(=S)NCc2ccccc2)c1 | 3 | -5 | 4 | 1 | 0 | x
CN(C)CC(C)(C)CN=Cc1c(O)[nH]c2ccccc12 | -1 | -6 | -6 | 2 | 6.0* | 1
COc1ccc(/C=C/C(=O)Nc2ccccc2C(=O)O)cc1OC | -1 | 2 | -11 | -1 | 5.2* | 5.4*
COc1cc(OC)cc(-c2c(C#Cc3ccsc3)c3cc(-c4cccc5[nH]cc(C=O)c45)ccc3n2C)c1 | 0 | -10 | -11 | -7 | 4.9* | 3
N#Cc1cn(-c2ccccc2)nc1-c1ccco1 | 0 | 3 | -6 | 10 | 5.2* | 4
O=C1CC(C(=O)Nc2ccc(F)cc2)S/C(=N\N=C\c2ccco2)N1 (centres undefined) | 0 | 4 | -5 | -12 | 6.3* | 5.0*
O=C1c2ccccc2C(=O)c2cc(N3CCCCC3)ccc21 | 0 | x | 4 | x | 0 | x
O=C1N/C(=N\S(=O)(=O)Cc2ccccc2)S/C1=C/c1cccc([N+](=O)[O-])c1 | 0 | -6 | -3 | -6 | 5.6* | 4
OCCOCCn1c(-c2ccccc2)nc(=S)c2c1CCCC2 | -1 | -10 | -7 | 0 | 5.9* | 4
COc1ccc(/C=N/NC(=O)c2cc3cc(OC)c(OC)cc3[nH]2)cc1 | -1 | 2 | -1 | 0 | 5.3* | 7.8*
N#CCC1(O)C(=O)Nc2ccccc21 (centres undefined) | x | x | x | x | 0 | x
Cc1cc[n+](-c2[nH]c(=O)sc2/C=N/N=C(\[O-])c2ccccc2)cc1C | 0 | x | -3 | x | 4.7* | 2
O[C@@H](Cc1ccccc1)[C@@H](/C=C/c1ccccc1)N(Cc1ccccc1)Cc1ccccc1 | x | x | x | x | 0 | x
c1ccc(-c2ccccc2C2Cc3nnccc3CN2)cc1 (centres undefined) | x | x | x | x | 0 | x
Cn1c(O)c(N=NC(=O)CNC(=O)c2cccnc2)c2ccccc21 | 0 | 12 | -2 | 6 | 4.7* | 2
CCCCCCCCN1C(=O)[C@@H](CC(=O)N2CCOCC2)C[C@@]2(C(=O)OC)C1=C[C@H](C1CCCC1)O[C@@H]2C | x | x | x | x | 0 | x
O=C(CSc1ccccn1)N/N=C/C=C/c1ccccc1 | 0 | -12 | -6 | 8 | 4.9* | 2
